Blank lines part the entries; values can stand above or below the compound they belong to.
Assays:
[1] = biological target: T1, Adenosine receptor A1 (Homo sapiens) (UniProt P30542); assay: Loss of [3H]CPX binding to A1 adenosine receptor of DDT1 MF-2 (DDT) cells at 0.05 uM
T1 sequence (whole entry): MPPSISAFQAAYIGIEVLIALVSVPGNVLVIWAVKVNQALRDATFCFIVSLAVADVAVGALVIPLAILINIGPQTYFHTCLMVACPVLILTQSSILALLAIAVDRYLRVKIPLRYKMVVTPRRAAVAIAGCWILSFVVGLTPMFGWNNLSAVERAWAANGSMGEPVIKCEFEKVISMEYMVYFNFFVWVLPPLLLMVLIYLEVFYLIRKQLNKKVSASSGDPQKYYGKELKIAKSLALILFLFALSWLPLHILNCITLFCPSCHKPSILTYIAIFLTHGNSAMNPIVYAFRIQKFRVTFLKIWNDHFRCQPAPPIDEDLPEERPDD
In short: (§1)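 DDT1 MF-2 monolayers, 1 day preconfluent, were exposed to xanthine in HBSS for 2 h at 37 °C, then washed 5 times (3 min each) in ligand-free HBSS. Membranes in 50 mM Tris-HCl pH 7.4 with 5 mM MgCl2 were incubated 2 h at room temperature with 0.06–4 nM [3H]CPX; 10 μM N6-cyclopentyladenosine defined nonspecific binding. Triplicate; Scatchard Bmax versus control.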

Adenosine A2 receptor [2] = biological target: T2, Adenosine A2 receptor (Rattus norvegicus, UniProt P29276+P30543); assay: Binding of [3H]NECA to A2 adenosine receptor (post-Xanthine); assay type: protein assay
Adenosine A2 receptor [3] = biological target: T2, Adenosine A2 receptor; assay: Inhibition of [3H]NECA binding to A2 adenosine receptor of PC12 cell membranes; settings: pc-12
[4] = biological target: T1, Adenosine receptor A1 (Homo sapiens); assay: Loss of [3H]CPX binding to A1 adenosine receptor of DDT1 MF-2 (DDT) cells at 0.01 uM; in short: as §1
[5] = test system: Adenosine receptor A1 (Mesocricetus auratus); assay: Loss of specific binding of [3H]CPX to the A1-adenosine receptor of DDT1 MF-2 (DDT) cells at a concentration of 1 uM
[6] = test system: Adenosine receptor A1 (Mesocricetus auratus); assay: Loss of specific binding of [3H]CPX to the A1-adenosine receptor of DDT1 MF-2 (DDT) cells at a concentration of 10 uM
[7] = biological target: T1, Adenosine receptor A1 (Homo sapiens); assay: Percentage loss of [3H]- CPX binding in cells pretreated with a xanthine derivative at 50 uM; in short: as §1
[8] = biological target: T1, Adenosine receptor A1 (Homo sapiens); assay: Percent loss of [3H]CPX binding to A1 adenosine receptor of DDT1 MF-2 (DDT) cells 10 uM; in short: as §1
[9] = biological target: T3, Adenosine A2 receptor (Rattus norvegicus) (UniProt P29276+P30543); assay: Loss of [3H]NECA binding to A2 adenosine receptor at 50 uM; assay type: protein assay
In short: (§2)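 PC12 monolayers, 1 day preconfluent, were exposed to xanthine in HBSS for 2 h at 37 °C, then washed 7 times (3 min each) in ligand-free HBSS. Membranes in Tris-Mg pH 7.4 were bound 2 h at room temperature with 1–10 nM [3H]NECA plus adenosine deaminase; 10 μM NECA defined nonspecific binding. Triplicate; Scatchard Bmax compared with control.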

Adenosine receptor A1 = assay: Specific binding of [3H]CPX to the A1-adenosine receptor
[10] = test system: Adenosine receptor A1 (Mesocricetus auratus); assay: Loss of [3H]CPX binding to A1 adenosine receptor of DDT1 MF-2 (DDT) cells at 10 uM
Adenosine A2 receptor [11] = biological target: T2, Adenosine A2 receptor; assay: Binding of [3H]NECA to A2 adenosine receptor of PC12 cell membranes; settings: pc-12
In short: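 PC12 cell membranes (0.1–0.2 mg protein) were incubated 2 h at room temperature in 50 mM Tris-HCl pH 7.4 with 5 mM MgCl2, 1 nM [3H]NECA, adenosine deaminase 2 units/mL, and 7–10 xanthine concentrations. Nonspecific binding was set with 10 μM NECA. Bound ligand was separated by filtration and counted by scintillation. Run in triplicate; IC50 from Hill plots.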

[12] = biological target: T1, Adenosine receptor A1 (Homo sapiens); assay: Loss of [3H]CPX binding to A1 adenosine receptor of DDT1 MF-2 (DDT) cells at 0.1 uM; in short: as §1
[13] = biological target: T3, Adenosine A2 receptor (Rattus norvegicus); assay: Inhibition of [3H]NECA binding to A2 adenosine receptor of PC12 cell membranes at 50 uM; settings: PC-12; in short: as §2

Structure (SMILES): CCCn1c(=O)c2nc(C3CCCC3)[nH]c2n(CCCOC(=O)c2ccc(S(=O)(=O)F)cc2)c1=O
Loss [1]: 74%
Kd (Adenosine A2 receptor [2]): 53 nM
IC50 (Adenosine A2 receptor [3]): 9000 nM
Loss [4]: 60%

Loss [5]: 0%
Structure (SMILES): CCCn1c(=O)c2nc(C3CCCC3)[nH]c2n(CC(C)OC(=O)CBr)c1=O (centres undefined)

Loss [6]: 28%
Structure (SMILES): CCCn1c(=O)c2nc(CCNC(=O)CBr)[nH]c2n(CCC)c1=O

Structure (SMILES): CCCn1c(=O)c2nc(C3CCCC3)[nH]c2n(CCCOC(=O)c2cccc(S(=O)(=O)F)c2)c1=O
Loss [5]: 11%

Structure (SMILES): CCCn1c(=O)c2nc(CNC(=O)c3cccc(S(=O)(=O)F)c3)[nH]c2n(CCC)c1=O
Loss [7]: 58%
Kd (Adenosine A2 receptor [2]): 40 nM
Loss [8]: 38%
Loss [9]: 0%
IC50 (Adenosine A2 receptor [3]): 45000 nM

Loss [6]: 17%
Structure (SMILES): CCCn1c(=O)c2nc(CNC(=O)CBr)[nH]c2n(CCC)c1=O

Structure (SMILES): CCCn1c(=O)c2nc(CCNC(=O)c3ccc(S(=O)(=O)F)cc3)[nH]c2n(CCC)c1=O
Kd (Adenosine receptor A1): 0.74 nM
Loss [6]: 72%

Structure (SMILES): O=C(OCCCn1c(=O)c2nc(C3CCCC3)[nH]c2n(CCCOC(=O)c2ccc(S(=O)(=O)F)cc2)c1=O)c1ccc(S(=O)(=O)F)cc1
Loss [6]: 50%

Loss [6]: 16%
Structure (SMILES): CCCn1c(=O)c2nc(CCCCCN3C(=O)C=CC3=O)[nH]c2n(CCC)c1=O

Structure (SMILES): CCCn1c(=O)c2[nH]c(CCCNC(=O)c3cccc(S(=O)(=O)F)c3)nc2n(CCC)c1=O
Kd (Adenosine receptor A1): 0.86 nM

Structure (SMILES): CCCn1c(=O)c2nc(NC(=O)c3cccc(S(=O)(=O)F)c3)[nH]c2n(CCC)c1=O
Loss [6]: 54%

Loss [6]: 0%
Structure (SMILES): CCCn1c(=O)c2nc(-c3ccc(Cl)c([N+](=O)[O-])c3)[nH]c2n(CCC)c1=O

Loss [10]: 0%
Structure (SMILES): CCCn1c(=O)c2nc(CNC(=O)c3ccccc3)[nH]c2n(CCC)c1=O

Structure (SMILES): CCCn1c(=O)c2[nH]c(NC(=O)c3cccc(S(=O)(=O)F)c3)nc2n(CCC)c1=O
Kd (Adenosine receptor A1): 0.79 nM

Structure (SMILES): CCCn1c(=O)c2nc(CNC(=O)c3ccc(S(=O)(=O)F)cc3)[nH]c2n(CCC)c1=O
IC50 (Adenosine A2 receptor [11]): 49000 nM
Loss [12]: 25%
Loss [6]: 85%
Kd (Adenosine A2 receptor [2]): 51 nM
Loss [5]: 72%
Loss [13]: 0%

Structure (SMILES): CCCn1c(=O)c2nc(CCCNC(=O)c3cccc(S(=O)(=O)F)c3)[nH]c2n(CCC)c1=O
Loss [6]: 30%

Structure (SMILES): O=C(OCCCn1c(=O)c2[nH]c(C3CCCC3)nc2n(CCCOC(=O)c2ccc(S(=O)(=O)F)cc2)c1=O)c1ccc(S(=O)(=O)F)cc1
Kd (Adenosine receptor A1): 0.82 nM

Loss [6]: 7%
Structure (SMILES): CCCn1c(=O)c2nc(CCCCCNC(=O)CBr)[nH]c2n(CCC)c1=O

Structure (SMILES): CCCn1c(=O)c2nc(C3CCC(OC(=O)c4ccc(S(=O)(=O)F)cc4)C3)[nH]c2n(CCC)c1=O (centres undefined)
Loss [5]: 16%

Structure (SMILES): CCCn1c(=O)c2nc(CCCNC(=O)c3ccc(S(=O)(=O)F)cc3)[nH]c2n(CCC)c1=O
Kd (Adenosine A2 receptor [2]): 43 nM
Loss [9]: 0%
IC50 (Adenosine A2 receptor [3]): 26000 nM

Structure (SMILES): CCCn1c(=O)c2nc(NC(=O)c3ccc(S(=O)(=O)F)cc3)[nH]c2n(CCC)c1=O
Kd (Adenosine receptor A1): 1.1 nM
Loss [6]: 88%

Kd (Adenosine receptor A1): 1.1 nM
Structure (SMILES): CCCn1c(=O)c2[nH]c(C3CCCC3)nc2n(CC(C)OC(=O)CBr)c1=O (centres undefined)

Structure (SMILES): CCCn1c(=O)n(CCCOC(=O)c2ccc(S(=O)(=O)F)cc2)c(=O)c2[nH]c(C3CCCC3)nc21
IC50 (Adenosine A2 receptor [3]): > 100000 nM

Reference: ChEMBL document CHEMBL1127726, “Substituted 1,3-dipropylxanthines as irreversible antagonists of A1 adenosine receptors” (J Med Chem, 1994)
